Experimental data: ChEMBL document CHEMBL1126856, “Azulenic retinoids: novel nonbenzenoid aromatic retinoids with anticancer activity” (1993)
“And” between values parts separate entries of the source, which are not always exact repeats. Equal values may be shown once.

Legend:
Format in all cases: functional, Mus musculus
[1] = test system: C3H 10T1/2; assay: Tested for toxicity against C3H10T1/2 cell line of murine embryo fibroblasts at 10e-8 M
How it was run: (§1)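 C3H10T1/2 cells plated at clonal density and exposed to retinoid in acetone (0.5%) for 7 days. Plating efficiency was normalized to the MCA-treated (1 day) control plating efficiency.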

[2] = test system: C3H 10T1/2; assay: Tested for inhibition of neoplastic transformation by measuring the transformed foci per dish at 10e-10 M
How it was run: (§2)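 C3H10T1/2 cells given 3-MCA (3 μg/mL) for 24 h, then 7 days later continuous retinoid in acetone (final 0.5%), renewed at each weekly medium change, for 4 weeks. Cultures were fixed, stained and scored for type II and III transformed foci; result as foci/dish and % of MCA-treated control. 12 dishes per group.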

[3] = test system: C3H 10T1/2; assay: Tested for inhibition of neoplastic transformation by measuring the transformed foci per dish at 10e-8 M; how it was run: as §2
[4] = test system: C3H 10T1/2; assay: Inhibition of neoplastic transformation at a concentration of 10e-6 M; how it was run: as §2
[5] = test system: C3H 10T1/2; assay: The compound was tested for inhibition of neoplastic transformation, at a concentration of 10e-10 M; design: scale not given: the % may be the effect or the level left; how it was run: as §2
[6] = test system: C3H 10T1/2; assay: Tested for anticancer activity by measuring the number of communicating cells using gap junctional communication assay at 10e-6 M (P>0.01)
[7] = test system: C3H 10T1/2; assay: Inhibition of neoplastic transformation at a concentration of 10e-8 M; design: scale not given: the % may be the effect or the level left; how it was run: as §2
[8] = test system: C3H 10T1/2; assay: Toxicity against C3H10T1/2 cell line of murine embryo fibroblasts at 10e-10 M; how it was run: as §1
[9] = test system: C3H 10T1/2; assay: Tested for toxicity against C3H10T1/2 cell line of murine embryo fibroblasts at 10e-6 M; how it was run: as §1
[10] = test system: C3H 10T1/2; assay: Inhibition of neoplastic transformation was measured by measuring the transformed foci per dish at 10e-6 M; how it was run: as §2
[11] = test system: C3H 10T1/2; assay: Tested for anticancer activity by measuring the number of communicating cells using gap junctional communication assay at 10e-6 M (P>0.001)
[12] = test system: C3H 10T1/2; assay: Inhibition of Neoplastic transformation at a concentration of 10*e-8 M; design: scale not given: the % may be the effect or the level left; how it was run: as §2
[13] = test system: C3H 10T1/2; assay: The compound was tested for inhibition of Neoplastic transformation, at a concentration of 10*e-10 M; design: scale not given: the % may be the effect or the level left; how it was run: as §2
[14] = test system: C3H 10T1/2; assay: Inhibition of Neoplastic transformation at a concentration of 10*e-6 M; design: scale not given: the % may be the effect or the level left; how it was run: as §2
[15] = test system: C3H 10T1/2; assay: Tested for toxicity against C3H10T1/2 cell line of murine embryo fibroblasts at 10*e-8 M; how it was run: as §1
[16] = test system: C3H 10T1/2; assay: Inhibition of neoplastic transformation was measured by measuring the transformed foci per dish at 10 e-6 M; how it was run: as §2
[17] = test system: C3H 10T1/2; assay: Toxicity against C3H10T1/2 cell line of murine embryo fibroblasts at 10*e-10 M; how it was run: as §1
[18] = test system: C3H 10T1/2; assay: Tested for inhibition of neoplastic transformation by measuring the transformed foci per dish at 10*e-8 M; how it was run: as §2
[19] = test system: C3H 10T1/2; assay: Tested for anticancer activity by measuring the number of communicating cells using gap junctional communication assay at 10*e-6 M (P>0.001)
[20] = test system: C3H 10T1/2; assay: Tested for inhibition of neoplastic transformation by measuring the transformed foci per dish at 10*e-10 M; how it was run: as §2
[21] = test system: C3H 10T1/2; assay: Tested for toxicity against C3H10T1/2 cell line of murine embryo fibroblasts at 10 e-6 M; how it was run: as §1
[22] = test system: C3H 10T1/2; assay: Tested for anticancer activity by measuring the number of communicating cells using gap junctional communication assay at 10e-6 M
[23] = test system: C3H 10T1/2; assay: Tested for anticancer activity by measuring the number of communicating cells using gap junctional communication assay at 10e-6 M (P>0.05)
[24] = test system: C3H 10T1/2; assay: The compound was tested for inhibition of Neoplastic transformation, at a concentration of 10e-10 M; design: scale not given: the % may be the effect or the level left; how it was run: as §2

Compound | Control [1] | Foci/dish [2] | Foci/dish [3] | Transformed foci, % of MCA-treated control [4] [%] | Control [5] [%] | Control [7] [%] | Control [8] | Control [9] | Foci/dish [10] | also measured
Cc1cc(/C=C/c2ccc(C=O)cc2)c2c(C)ccc(C(C)C)cc1-2 | 174% | 1.5 | 1.75 | 87 | 143 | 166 | 142% | 58% | 0.91 | Communicating cells [6]: 8.7
Cc1ccc(C(C)C)cc2c(C)c(/C=C/c3ccc(C(=O)O)cc3)cc1-2 | 129% | 0.16 | 0.16 | 24 | 24 | 24 | 96% | 84% | 0.16 | Communicating cells [6]: 7.2
O=C(O)c1ccc(/C=C/c2ccc3cccccc2-3)cc1 | 147% | 0.33 | 0.33 | 12 | 50 | 50 | 129% | 67% | 0.08 | Communicating cells [11]: 7.4
CC(/C=C/C=C/c1cc(C)c2cc(C(C)C)ccc(C)c1-2)=C\C(=O)O |  |  |  |  |  |  |  |  |  | Control [12]: 120%; Control [13]: 103%; Control [14]: 76%; Control [15]: 120%; Foci/dish [16]: 0.8; Control [17]: 116%; Foci/dish [18]: 1.27; Communicating cells [19]: 9.1; Foci/dish [20]: 1.08; Control [21]: 89.1%
Cc1cc(/C=C/c2ccc(C(=O)O)cc2)c2c(C)ccc(C(C)C)cc1-2 | 94% | 1.54 | 0.42 | 0 | 146 | 40 | 119% | 67% | 0 | Communicating cells [11]: 18.3
CC(/C=C/C=C/c1cc(C)c2cc(C(C)C)ccc(C)c1-2)=C\C=O | 129% | 1.16 | 1 | 119 | 110 | 95 | 115% | 125% | 1.25 | Communicating cells [22]: 5.7
Cc1cc(/C=C/c2ccc(CO)cc2)c2c(C)ccc(C(C)C)cc1-2 | 138% | 1 | 1.16 | 104 | 95 | 110 | 129% | 84% | 1.09 | Communicating cells [22]: 4.9
Cc1cc(/C=C/C=C/c2ccc(C(=O)O)cc2)c2c(C)ccc(C(C)C)cc1-2 | 94% | 0.33 | 0.33 | 75 | 50 | 50 | 89% | 98% | 0.5 | Communicating cells [22]: 2.9
Cc1ccc2c(/C=C/c3ccc(C(=O)O)cc3)ccc(C(C)C)cc1-2 | 75% | 0.16 | 0.16 | 0 | 24 | 24 | 75% | 66% | 0 | Communicating cells [11]: 9.5
Cc1cc(/C=C/C=C/C(=C\C(=O)O)C(F)(F)F)c2c(C)ccc(C(C)C)cc1-2 | 156% | 0.58 | 0.58 | 88 | 88 | 88 | 98% | 178% | 0.58 | Communicating cells [23]: 5.6
C/C(=C\c1ccc(C(=O)O)cc1)c1ccc2c(c1)C(C)(C)CCC2(C)C | 83% and 91% | 0 | 0 | 0 | 0 | 0 | 95% and 96% | 80% and 85% | 0 | Communicating cells [11]: 21.2; Communicating cells [19]: 18.5; Control [24]: 0%
CC(/C=C/c1cc(C)c2cc(C(C)C)ccc(C)c1-2)=C\C=C\C(C)=C\C(=O)O | 151% | 0.4 | 0.4 | 75 | 61 | 61 | 94% | 178% | 0.5 | Communicating cells [22]: 1.55
CC(/C=C/C=C/c1ccc2cccccc1-2)=C(/F)C(=O)O | 120% | 0.58 | 0.08 | 12 | 88 | 12 | 113% | 78% | 0.08 | Communicating cells [6]: 8.8
CC(/C=C/C=C/c1cc(C)c2cc(C(C)C)ccc(C)c1-2)=C\CO | 120% | 1.5 | 1.5 | 112 | 142 | 142 | 125% | 89% | 1.18 | Communicating cells [23]: 8.8
